Measured values gathered from unrelated publications.
Target: Dual specificity protein kinase CLK3 (CLK3, Homo sapiens, UniProt P49761)

SMILES	assay	conditions	quantity	value
Nc1ncc(-c2nc(N3CCOCC3)nc(N3CCOCC3)n2)c(C(F)F)n1	binding, competition with immobilised ligand	10 µM	remaining binding	90%
Cn1cncc1[C@@](O)(COc1ccc(C#N)cc1-c1ccc(OC(F)(F)F)cc1)c1ccc(C#N)cc1	cell-free assay, competition with immobilised ligand	1 µM	remaining binding	100%
C#Cc1n[nH]c2c(-c3cn([C@@H](C)c4ccccn4)c(=O)[nH]c3=O)cc(F)cc12	enzyme activity, inhibitor	0.1 µM	inhibition	0.7%
N#CC1(c2ccccn2)CCN(Cc2cc(C(=O)O)c(=O)n3ccccc23)CC1	cell-free assay, competition with immobilised ligand	1 µM	remaining binding	100%
Cc1nn(C)cc1-c1nc2c(N3CCN(Cc4ccc(Cl)cc4)CC3)c(Cl)cnc2[nH]1	binding, competition with immobilised ligand	1 µM	remaining binding	88%
COc1ncccc1-c1cnn2ccc(N3CCN(C(=O)OC(C)C)CC3)nc12	binding, competition with immobilised ligand	1 µM	remaining binding	78%
CC(C)(C)c1cc(C=C(C#N)C#N)cc(Br)c1O	enzyme activity, inhibitor	0.5 µM	remaining activity	122%
Cn1cc(-c2cc(F)cc(N3CCn4c(cc5c4CCCC5)C3=O)c2CO)cc(Nc2ccc(N3CCN(C4COC4)CC3)cn2)c1=O	enzyme activity, inhibitor	0.1 µM	inhibition	11%
CCn1cnc2c(Nc3cccc(Cl)c3)nc(N[C@H]3CCCC[C@H]3N)nc21	enzyme activity, inhibitor	0.5 µM	remaining activity	99.8%
Cn1cc(-c2cccc(N3CCc4c(sc5c4CC(C)(C)C5)C3=O)c2CO)cc(Nc2ccncn2)c1=O	enzyme activity, inhibitor	1 µM	inhibition	4%
COc1cc(Nc2ncc(F)c(Nc3ccc4c(n3)NC(=O)C(C)(C)O4)n2)cc(OC)c1OC	binding, competition with immobilised ligand	10 µM	inhibition	78%
